For 9 molecules, GI50 results are on record in ChEMBL document CHEMBL2417382, “Derivatives of grindelic acid: from a non-active natural diterpene to synthetic antitumor derivatives” (2013).

Activity calls are given as the source filed them. The calls are words filed in the database; no cut-off is given here.

What all share (assay type): functional
One test deals with WiDr. Briefly: Antiproliferative activity against human WiDr cells after 48 hrs by SRB assay. A digest of the protocol:
(§1)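 Cells grown in RPMI 1640 with 5% heat-inactivated FCS and 2 mM L-glutamine. Seeded per well at 20,000 (WiDr), 15,000 (T-47D) or 10,000 (HeLa, SW1573, HBL-100). Dosing started the day after plating, in triplicate at 1–100 µM, with 0.25% DMSO as the vehicle control. After 48 h, TCA fixation, SRB staining and OD at 492 nm. Percentage growth calculated against untreated cells from OD at T0 and end, using NCI formulas.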
Background: Sulforhodamine B stains cellular protein and so reports cell mass.

Another test deals with T47D. Briefly: Antiproliferative activity against human T47D cells after 48 hrs by SRB assay. A digest of the protocol:
as §1

The next test has as its system HeLa. Briefly: Antiproliferative activity against human HeLa cells after 48 hrs by SRB assay. A digest of the protocol:
as §1

For another test, the system named is SW1573. The experiment in a line: Antiproliferative activity against human SW1573 cells after 48 hrs by SRB assay. To be noted: SW1573, 48 h. A digest of the protocol:
as §1

The next test has as its system HBL-100. The experiment in a line: Antiproliferative activity against human HBL100 cells after 48 hrs by SRB assay. To be noted: HBL-100, 48 h. A digest of the protocol: as §1

The term GI50 denotes the concentration giving 50% growth inhibition. For the molecule `CC1=CC[C@H]2C(C)(C)CCC[C@]2(C)[C@@]12CC[C@@](C)(C/C=C(\C)CO)O2`, the GI50 in the test with WiDr is 19 µM; with T47D, 15 µM; in the test on HeLa, 16 µM; in the test on SW1573, 18 µM; with HBL-100, 16 µM.
In the case of `COC(=O)C[C@]1(C)CC[C@@]2(O1)C(C)=CC[C@H]1C(C)(C)CCC[C@@]12C`, the GI50 in the test with WiDr stood at 23 µM; with T47D, 19 µM; in the test with HeLa it was 16 µM; in the test on SW1573, 18 µM; in the test on HBL-100 it was 17 µM.
For `CCCCCCCCCCc1cn(CC[C@]2(C)CC[C@@]3(O2)C(C)=CC[C@H]2C(C)(C)CCC[C@@]23C)nn1`, in that order: 15 µM, 44 µM, 25 µM, 15 µM and 16 µM.
The like results for `CC1=CC[C@H]2C(C)(C)CCC[C@]2(C)[C@@]12CC[C@@](C)(CCn1cc(C[C@]3(C)CC[C@@]4(O3)C(C)=CC[C@H]3C(C)(C)CCC[C@@]34C)nn1)O2` were, in that order, “inactive”, 17 µM, 17 µM, 11 µM and 9.3 µM.
For `CCOC(=O)/C=C/C[C@]1(C)CC[C@@]2(O1)C(C)=CC[C@H]1C(C)(C)CCC[C@@]12C`, in that order: 35 µM, 32 µM, 19 µM, 18 µM and 16 µM.
Turning to `CCOC(=O)/C(C)=C/C[C@]1(C)CC[C@@]2(O1)C(C)=CC[C@H]1C(C)(C)CCC[C@@]12C`, the GI50 in the test with WiDr turned out to be 37 µM; with T47D, 32 µM; with HeLa it was 18 µM; with SW1573 it was 20 µM; in the test with HBL-100, 17 µM.
For `CC1=CC[C@H]2C(C)(C)CCC[C@]2(C)[C@@]12CC[C@@](C)(CC(=O)N(Cc1ccccc1)C(C)(C)C(=O)NCCN1CCOCC1)O2`, in that order: 12 µM, 19 µM, 18 µM, 16 µM and 16 µM.
Regarding `CC1=CC[C@H]2C(C)(C)CCC[C@]2(C)[C@@]12CC[C@@](C)(C[C@H]1O[C@@H]1CO)O2`, the GI50 with WiDr was found to be 17 µM; in the test with T47D, 15 µM; in the test on HeLa, 17 µM; with SW1573, 18 µM; in the test with HBL-100, 16 µM.
As to `C#CC[C@]1(C)CC[C@@]2(O1)C(C)=CC[C@H]1C(C)(C)CCC[C@@]12C`, the GI50 came to 4.8 µM in the test with WiDr; 28 µM with T47D; 16 µM with HeLa; 15 µM with SW1573; 17 µM with HBL-100.
